Published values from different studies.
Each line is one published result; the experiments were not run side by side.
Organism: Human immunodeficiency virus 1
Effect on: viral replication

Structure (SMILES) | assay | system | setting | measurement | value
c1cc(CN2CCCNCCNCCCNCC2)ccc1CN1CCCNCCNCCCNCC1 | inhibitor, luciferase | TZM-bl |  | EC50 | 0.00093 µM
O=C(O)c1cc(F)cc(Cn2ccc3ccc(-c4ccc5ccn(Cc6cccc(OC(F)(F)F)c6)c5c4)cc32)c1 | inhibitor | IIIB |  | IC50 | 2 µM
O=c1cc(-c2ccc(O)c(O)c2)oc2cc(O)cc(O)c12 | inhibitor | human PBMC | 6 days | EC50 | 12.7 µM
O=C(O)c1cc(O)c(O)c(O)c1 | inhibitor, luciferase | TZM-bl | 48 h | IC50 | 0.36 µg/mL
c1cc(CN2CCCNCCNCCCNCC2)ccc1CN1CCCNCCNCCCNCC1 | inhibitor | MAGI, BAL |  | IC90 | > 10 µM
Cc1nc(C(CN)NC(=O)C(=O)Nc2ccc3c(c2)OCO3)sc1CO (stereo not drawn) | ELISA | MT2 |  | IC50 | > 79 µM
COc1ccccc1CN[C@H]1C2CCN(CC2)[C@H]1C(c1ccccc1)c1ccccc1 | ELISA | human PBMC, BAL | 7 days | IC50 | 15.2 µM
O=c1cc(-c2ccc(O)cc2)oc2cc(O)cc(O)c12 | inhibitor | human PBMC | 6 days | EC50 | 5 µM
O=[N+]([O-])c1cccc(-c2nc3c4cc(I)ccc4c4ccccc4c3[nH]2)c1 | inhibitor | human PBMC | 7 days | IC50 | 14.2 µM
O=c1[nH]cc(C(c2cccc(C(c3c[nH]c(=O)[nH]c3=O)c3c[nH]c(=O)[nH]c3=O)c2)c2c[nH]c(=O)[nH]c2=O)c(=O)[nH]1 | inhibitor, ELISA |  | 1 µg/mL | inhibition | 20%
CN1CC[C@H](c2c(O)cc(O)c3c(=O)cc(-c4ccccc4Cl)oc23)[C@H](O)C1 | inhibitor | human PBMC | 6 days | EC50 | 0.02 µM
Cc1cn([C@H]2C[C@H](N=[N+]=[N-])[C@@H](CO)O2)c(=O)[nH]c1=O | inhibitor | CEM-GFP | 8 days | IC50 | 0.094 µg/mL
CC(C)(C)NC(=O)[C@@H]1C[C@@H]2CCCC[C@@H]2CN1C[C@@H](O)[C@H](Cc1ccccc1)NC(=O)[C@H](CC(N)=O)NC(=O)c1ccc2ccccc2n1 | inhibitor | T-lymphoid |  | IC50 | 0.021 µM
C[C@@H](O[C@H]1OCCN(Cc2n[nH]c(=O)[nH]2)[C@H]1c1ccc(F)cc1)c1cc(C(F)(F)F)cc(C(F)(F)F)c1 | inhibitor, ELISA | human PBMC, BAL |  | IC50 | 6.4 µM
O=c1oc2c(O)c(O)cc3c(=O)oc4c(O)c(O)cc1c4c23 | inhibitor, luciferase | TZM-bl | 48 h | IC50 | 18.8 µg/mL
